Experimental findings from ChEMBL document CHEMBL1148483, “Potent nonclassical nucleoside antiviral drugs based on the N,N-diarylformamidine concept” (J Med Chem, 2004) are described below.

A short description of data set [1]: Partition coefficient (logP). The format is physicochemical. The following applies: octanol/water.
The nature of data set [2]: Half life is the time required for hydrolysis of compound to 3TC in HBV medium at 37 degree celsius. Type of data set: ADME. In a few lines:
(§1)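 Compound in DMSO diluted 1:100 into medium, final concentration around 5×10^-4 M, and held at 37 °C. Media: PBS (0.01 M, pH 7.4), HepG2.2.15 culture medium, or MT-4 medium (RPMI 1640 + 10% FCS). Samples taken over time and quenched in ice-cold methanol. Conversion to 3TC followed by HPLC at 317 nm. t1/2 is the time to 50% hydrolysis.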

Data set [3] is described as follows: Half life is the time required for hydrolysis of compound to 3TC in HepG 2.2.15 lysate medium at 37 degree celsius. The note with it: human, HepG 2.2.15 cell lysate. Type of data set: ADME, HepG2 2.2.15. In a few lines:
(§2)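 Cell lysates prepared from PBS-washed HepG2.2.15 or MT-4 cells, about 10×10^6 cells/mL, in Tris-HCl 50 mM, NaCl 150 mM, EDTA 0.1 mM, 0.5% NP40 and protease inhibitors. Lysis 10 min on ice, then centrifuged; supernatant used. Compound added from DMSO to a final concentration around 5×10^-4 M, 37 °C. Timed samples quenched in cold methanol, HPLC at 317 nm. t1/2 is the time to 50% conversion to 3TC.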

The nature of data set [4]: Half life is the time required for hydrolysis of compound to 3TC in PBS medium at 37 degree celsius. The format is ADME. In a few lines:
as §1

The test system of data set [5] is MT4. Nature of the data set: Effective concentration to inhibit HIV-1 IIIB cytopathicity in MT-4 cells was determined in vitro. The note with it: Homo sapiens. The format is functional, cell-based. In a few lines: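 HIV-1 IIIB-infected MT-4 cells (RPMI 1640, 10% FCS); inhibition of virus-induced cytopathicity read 5 days post-infection; EC50 = concentration inhibiting cytopathicity by 50%.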
(In general: Damage to the host cells serves as the signal in cytopathic effect assays.)

In data set [6] the test system is MT4. Nature of the data set: Concentration required to cause death of MT-4 cells was determined in vitro. Type of data set: functional. The following applies: Homo sapiens. The method, boiled down: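 Uninfected (mock-infected) MT-4 cells grown in RPMI 1640 + 10% heat-inactivated FCS, 2 mM L-glutamine, gentamicin; viability measured at day 5 at 37 °C, 5% CO2; CC50 = concentration causing 50% death of uninfected cells.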

Data set [7] has as its system PBMC. The experiment in a line: Concentration required to cause death of PBMC cells was determined in vitro. The following applies: Homo sapiens. The format is functional. In a few lines: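 Healthy-donor PBMCs activated 3 days with PHA-P (1 μg/mL) and rhIL-2 (5 IU/mL), 100 000 cells/well in RPMI 1640/10% FCS + 20 IU/mL rhIL-2; drug-induced cytotoxicity judged by microscopic observation; CC50 = concentration causing 50% death of uninfected cells.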

Data set [8] deals with PBMC. Nature of the data set: Effective concentration to inhibit HIV-1 LAI cytopathicity in PBMC cells was determined in vitro. The format is functional, cell-based. The following applies: Homo sapiens. The method, boiled down: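 PHA-P/rhIL-2-activated PBMCs (100 000/well) pretreated 30 min with compound, then infected with 75 TCID50 HIV-1/LAI; supernatant RT activity measured at day 7; triplicates, mean ± SD; EC50 from percent of untreated controls, 50% inhibition of replication.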

Data set [9] deals with MT4. Nature of the data set: Selectivity index is the ratio of CC50 to EC50 values. Type of data set: functional. In a few lines: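 Selectivity index = CC50/EC50 for uninfected versus HIV-1-infected MT-4 cells or PBMCs.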
Data set [10] is described as follows: Half life is the time required for hydrolysis of compound to 3TC in HIV medium at 37 degree celsius. The format is ADME. The method, boiled down:
as §1

Data set [11] is described as follows: Half life is the time required for hydrolysis of compound to 3TC in MT-4 lysate medium at 37 degree celsius. Type of data set: ADME. The following applies: human, MT-4 cell lysate. In a few lines:
as §2

The test system of data set [12] is HepG2. The experiment in a line: Effective concentration to inhibit hepatitis B virus DNA formation in HepG2.2.15 cells was determined in vitro. The following applies: Homo sapiens.

Several values for one entry are separate records, joined by “and”; a condition that tells them apart may be missing. Equal entries are not always repeated. A value given as a limit tells only on which side of the number the result lay.

As usually defined, the logP is a log measure of how a compound divides between an organic and an aqueous phase. High values mean a more lipophilic compound, low ones a more hydrophilic compound. The half-life is how long it takes for the measured level to halve. Read a low half-life as fast loss. A word on the EC50: it is the concentration giving half of the maximal effect. Read a low EC50 as greater potency. The CC50 is the concentration that lowers cell viability or growth by half. On to `CN(C)/C=N/c1ccn(C2CSC(CO)O2)c(=O)n1` (stereo not drawn), for which the logP in [1] came out at 1.02. The half-life in data set [2] was 2 h; in data set [3], 3 h; in data set [4], 3.5 h; in data set [10], 2.5 h; in data set [11] it was 4.5 h. Besides, the EC50 in data set [5] is 570 nM; in data set [8], 23.7 nM; in data set [12], 10 nM. Besides, the values for the CC50 in data set [6] and in data set [7] were > 440000 nM and > 10000 nM, respectively. The SI in [9] was >772 and >422.

For `Nc1ccn([C@@H]2CS[C@H](CO)O2)c(=O)n1` [LAMIVUDINE], the logP in [1] is 0.06. In addition, the EC50 came out at 500 nM in data set [5], 11.6 nM in data set [8] and 200 nM in data set [12]. For the same molecule, the results for the CC50 in data set [6] and in data set [7] were > 44000 nM and > 10000 nM, respectively.

`Nc1ccn([C@H]2CC[C@@H](CO)O2)c(=O)n1` [ZALCITABINE]: the logP in data set [1] was -0.58. Further, the EC50 in data set [5] came out at 1040 nM. In data set [6], this molecule had a CC50 of 141000 nM. Also, the SI in data set [9] was found to be 135.

As to `O=c1nc(/N=C/N2CCOCC2)ccn1C1CSC(CO)O1` (stereo not drawn), in data set [1], the logP was found to be 0.62. Also, the half-life is 1 h in [2]; 2.5 h in data set [3]; 2.5 h in data set [4]; 1.5 h in data set [10]; 3.5 h in data set [11]. Also, the EC50 in [5] came out at 400 nM; in data set [8], 6.2 nM; in data set [12], 50 nM. For the same molecule, the figures for the CC50 in data set [6] and in [7] were > 265000 nM and > 10000 nM, respectively.
